One series deals with T1, Tm0922 (Thermotoga maritima, UniProt Q9X024).
T1 sequence (Q9X024 1-490): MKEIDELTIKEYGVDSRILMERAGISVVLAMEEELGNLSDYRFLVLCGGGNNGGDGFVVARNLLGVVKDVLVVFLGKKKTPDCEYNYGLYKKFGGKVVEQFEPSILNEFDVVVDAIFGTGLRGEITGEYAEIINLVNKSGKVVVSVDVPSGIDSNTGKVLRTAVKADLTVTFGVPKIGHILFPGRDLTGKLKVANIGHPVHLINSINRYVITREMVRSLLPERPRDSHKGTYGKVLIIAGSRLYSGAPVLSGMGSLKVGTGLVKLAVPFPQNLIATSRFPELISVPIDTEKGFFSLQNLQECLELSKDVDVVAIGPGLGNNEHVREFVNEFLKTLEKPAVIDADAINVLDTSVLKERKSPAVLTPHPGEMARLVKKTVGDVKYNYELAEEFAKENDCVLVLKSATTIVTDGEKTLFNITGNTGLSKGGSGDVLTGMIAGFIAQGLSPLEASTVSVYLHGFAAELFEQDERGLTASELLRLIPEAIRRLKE
The series can be described thus: isothermal titration calorimetry. Format: binding. The essentials: (§1)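 Isothermal titrations were run at 25°C, with Tm0922 also tested at 55°C, in 100 mM HEPES pH 7.5 with 100 mM NaCl. Purified protein was in the cell at 70-130 μM. Metabolite ligands from the NAD-related and thymine-related sets were titrated to final concentrations 1.2 to 5 times the protein concentration. Binding parameters were taken from curves fitted to the titration profiles.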
For orientation: Isothermal titration calorimetry measures the heat released or taken up as one component is titrated into another.

For another series, the target named is T2, AI-BP (Mus musculus, UniProt Q8K4Z3).
T2 sequence (Q8K4Z3 25-282): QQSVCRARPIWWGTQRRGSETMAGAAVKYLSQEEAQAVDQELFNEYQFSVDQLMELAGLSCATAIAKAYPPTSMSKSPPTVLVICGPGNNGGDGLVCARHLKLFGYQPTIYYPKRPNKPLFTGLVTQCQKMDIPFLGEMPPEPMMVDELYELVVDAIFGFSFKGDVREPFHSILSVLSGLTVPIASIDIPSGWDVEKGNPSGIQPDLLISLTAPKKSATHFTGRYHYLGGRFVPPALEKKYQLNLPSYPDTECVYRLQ
Briefly: isothermal titration calorimetry. As to conditions: 100 mM HEPES pH 7.5, 100 mM NaCl, 25°C. Format: binding. The essentials:
as §1

For series [1], the target named is T3, YxkO (Bacillus subtilis, UniProt P94368).
T3 sequence (P94368 1-276): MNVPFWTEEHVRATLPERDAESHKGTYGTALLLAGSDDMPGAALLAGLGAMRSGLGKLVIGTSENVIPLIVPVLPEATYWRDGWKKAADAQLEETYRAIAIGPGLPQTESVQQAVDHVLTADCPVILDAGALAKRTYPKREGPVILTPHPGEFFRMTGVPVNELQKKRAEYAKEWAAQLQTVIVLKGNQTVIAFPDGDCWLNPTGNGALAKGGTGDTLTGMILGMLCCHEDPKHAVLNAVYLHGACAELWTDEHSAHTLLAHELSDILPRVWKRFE
The series can be described thus: isothermal titration calorimetry. It is filed as binding. An outline of the steps:
as §1

Series [2] has as its target T3, YxkO. The series can be described thus: crystal structure. Conditions: ATP-binding site, Mg2+.
In series [3] the target is T3, YxkO. The series can be described thus: crystal structure. It is filed as binding. As to conditions: kinase substrate site, AMP/Mg2+ in ATP site; dehydratase substrate.
Substrate in series [4]: NC(=O)C1=CN([C@@H]2O[C@H](COP(=O)(O)OP(=O)(O)OC[C@H]3O[C@@H](n4cnc5c(N)ncnc54)[C@H](O)[C@@H]3O)[C@@H](O)[C@H]2O)C(O)CC1
Briefly: purified protein. As to conditions: co-substrate ADP, 25°C. It is filed as biochemical, Bacillus subtilis.

Substrate in series [5]: Nc1ncnc2c1ncn2[C@@H]1O[C@H](COP(=O)(O)OP(=O)(O)O)[C@@H](O)[C@H]1O
Briefly: purified protein. Format: biochemical, Bacillus subtilis. As to conditions: co-substrate NADHX, 25°C, varied: cofactor.

Read-outs that look alike come from different tables or passages of the source.

In general, Kd refers to the constant that tells how readily two partners part at equilibrium. A higher Kd goes with weaker binding. Consider `Nc1ncnc2c1ncn2[C@@H]1O[C@H](COP(=O)(O)OP(=O)(O)OC[C@H]2OC(O)[C@H](O)[C@@H]2O)[C@@H](O)[C@H]1O` (stereo partly shown) [ADPR], for which the dissociation constant (Kd) on Tm0922 (100 mM HEPES pH 7.5, 100 mM NaCl, 25°C (55°C also tested), likely YjeF_N site) stood at 5.1 ± 0.4 µM; at AI-BP, 451 ± 30.8 µM. As for `Nc1ncnc2c1ncn2[C@@H]1O[C@H](COP(=O)(O)OP(=O)(O)OP(=O)(O)O)[C@@H](O)[C@H]1O` [ATP], the Kd at YxkO [1] was 595 ± 134 µM.

As for `Nc1ncnc2c1ncn2[C@@H]1O[C@H](COP(=O)(O)OP(=O)(O)OC[C@H]2O[C@@H]([n+]3cccc(C(=O)O)c3)[C@H](O)[C@@H]2O)[C@@H](O)[C@H]1OP(=O)(O)O` [NAADP], at Tm0922, the Kd is 105 ± 11.1 µM. Take `Nc1ncnc2c1ncn2[C@@H]1O[C@H](COP(=O)(O)OP(=O)([O-])OC[C@H]2O[C@@H]([n+]3cccc(C(=O)O)c3)[C@H](O)[C@@H]2O)[C@@H](O)[C@H]1O` [NAAD]: the “crystal structure (cocktail soak)” value on YxkO [2] was “nicotinic acid adenine dinucleotide (NAAD) is bound in the same position”. The molecule `NC(=O)C1=CN([C@@H]2O[C@H](COP(=O)(O)OP(=O)(O)OC[C@H]3O[C@@H](n4cnc5c(N)ncnc54)[C@H](O)[C@@H]3O)[C@@H](O)[C@H]2O)C=CC1` [NADH] returned a Kd at YxkO [1] of 9.6 ± 0.7 µM. Turning to `NC(=O)C1=CN([C@@H]2O[C@H](COP(=O)(O)OP(=O)(O)OC[C@H]3O[C@@H](n4cnc5c(N)ncnc54)[C@H](OP(=O)(O)O)[C@@H]3O)[C@@H](O)[C@H]2O)C(O)CC1` (stereo partly shown) [NADPHX], the “crystal structure (ATP/Mg2+ co-crystal soaked with NADPH)” value on YxkO [3] is given as “Coordination of NADPHX in the active site of YxkO”.

In the case of `NC(=O)C1=CN([C@@H]2O[C@H](COP(=O)(O)OP(=O)(O)OC[C@H]3O[C@@H](n4cnc5c(N)ncnc54)[C@H](OP(=O)(O)O)[C@@H]3O)[C@@H](O)[C@H]2O)C=CC1` [NADPH], the affinity at Tm0922, expressed as Kd, was 5.3 ± 1.2 µM. The same measure, in the same setting: the same measure for `NC(=O)c1ccc[n+]([C@@H]2O[C@H](COP(=O)(O)OP(=O)(O)OC[C@H]3O[C@@H](n4cnc5c(N)ncnc54)[C@H](OP(=O)(O)O)[C@@H]3O)[C@@H](O)[C@H]2O)c1` [NADP]: 6 ± 0.9 µM.

`NC(=O)c1ccc[n+]([C@@H]2O[C@H](COP(=O)(O)OP(=O)(O)OC[C@H]3O[C@@H](n4cnc5c(N)ncnc54)[C@H](O)[C@@H]3O)[C@@H](O)[C@H]2O)c1` [NAD]: the “crystal structure (cocktail soak)” value on YxkO [2] was “YxkO and Tm0922 crystals soaked with cocktail G contained NAD in the predicted ATP-binding site”.

B1: YxkO (Bacillus subtilis subsp. subtilis str. 168) (protein)
chain: T3 sequence (P94368 1-276)
The term kcat denotes the number of substrate molecules converted per active site and unit of time at saturation. Usually Km stands for the substrate concentration at which the rate is half of its maximum. Regarding B1, the catalytic constant (kcat) in “purified protein [4]” and in “purified protein [5]” was 0.35 ± 0.01 s⁻¹ each time. Further, in “purified protein [5]”, the Michaelis-Menten constant (Km) is 6.43 ± 0.49 µM.

These data come from publication PMC3472112 (Structure (London, England : 1993), 2012).
